Published values from different studies.
Protocols differ between the studies behind these lines.
Observed: enzyme activity
Mode: inhibitor
IGF1R: Insulin-like growth factor 1 receptor (IGF1R, Homo sapiens, UniProt P08069)
IGF1R phosphorylated: Insulin-like growth factor 1 receptor, phosphorylated (IGF1R, Homo sapiens, UniProt P08069)

Structure (SMILES)	target	technique	concentration	remaining activity [%]
Cc1[nH]c(/C=C2\C(=O)Nc3ccc(F)cc32)c(C)c1C(=O)N[C@H]1CCN(C(=O)N(C)C)C1	IGF1R	–	1 µM	106
CCN(CC)c1ccc(C2=NNC(=O)CC2C)cc1[N+](=O)[O-] (stereo not shown)	IGF1R phosphorylated	–	10 µM	102
CCCOc1ccc(OC)c(F)c1C(=O)c1ccc(C(=O)N[C@@H]2CNC[C@H]2NC(=O)c2ccc3[nH]ncc3c2)cc1	IGF1R phosphorylated	–	10 µM	76
Nc1nc(Nc2ccccc2)sc1C(=O)c1c(F)cccc1F	IGF1R	–	10 µM	80
Cc1cnc(NC2CCOCC2)nc1-n1cnc(C(=O)NC(CN)c2cc(F)cc(Cl)c2)c1 (stereo not shown)	IGF1R	radiometric	1 µM	103
Cc1sc(C(=O)NC2COC2)cc1-n1cc(NC(=O)Nc2c(F)cccc2Cl)cn1	IGF1R	–	10 µM	102
Oc1cccc(-c2nc(N3CCOCC3)c3oc4ncccc4c3n2)c1	IGF1R	–	10 µM	54
COc1cc(Cl)c(C(=O)N[C@@H](CN[C@H]2CC[C@@H](N)CC2)Cc2ccc(C#N)cc2)cc1-c1ccc(CN[C@H](C)c2ccc(C)cc2)o1	IGF1R phosphorylated	–	1 µM	117
CC(C)(O)[C@H]1CC[C@H](Nc2ccc3ncc(-c4cccc(C(F)(F)F)c4)n3n2)CC1	IGF1R	–	1 µM	99.2
COc1cc(Nc2cnc(C#N)c(O[C@H](C)CN(C)C)n2)ncc1-c1cnn(C)c1	IGF1R	radiometric	1 µM	100
CC(C)(C)c1nc2c(s1)c1nc(N)ncc1c1ccc(NS(=O)(=O)c3c(F)cccc3F)c(F)c12	IGF1R	radiometric	1 µM	100
FC(F)c1nc2ccccc2n1-c1nc(N2CCOCC2)nc(N2CCOCC2)n1	IGF1R	–	10 µM	87
CCN(CC)CCNC(=O)c1c(C)[nH]c(/C=C2\C(=O)Nc3ccc(F)cc32)c1C	IGF1R	–	1 µM	67
